In brackets after ≈: the same amount, converted by molar mass.
Experiments:
Type in all cases: functional
[1] = system: Acinetobacter baumannii; experiment: Antimicrobial activity against Acinetobacter baumannii isolate 23 harboring GyrA Glu87-Gly mutation at pH 7.2
Summary of the method: (§1)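 MIC by agar dilution on Mueller-Hinton agar under standard conditions (pH 7.2), against isolates with characterized gyrA/parC genes. Agar pH was checked after solidifying. Plates for both drugs were prepared the same day from freshly made media, and MICs were determined simultaneously with the pH 5.8 set.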

[2] = system: Acinetobacter baumannii; experiment: Antimicrobial activity against Acinetobacter baumannii isolate 45 harboring GyrA Ser83-Leu and ParC Ser80-Leu mutation at pH 7.2
Summary of the method: (§2)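 Agar dilution MIC on Mueller-Hinton agar. For the acidic condition, HCl was added to bring the agar to pH 5.8 before pouring the antibiotic plates, and the pH was checked after the agar set. The standard condition was pH 7.2. Both drugs' plates were made the same day from fresh medium, and MICs were read at the same time.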

[3] = system: Acinetobacter baumannii; experiment: Antimicrobial activity against Acinetobacter baumannii isolate 47 harboring GyrA Ser83-Leu and ParC Ser80-Phe mutation at pH 7.2; summary of the method: as §2
[4] = system: Acinetobacter baumannii; experiment: Antimicrobial activity against Acinetobacter baumannii isolate 46 harboring GyrA Ser83-Leu and ParC Ser80-Leu mutation at pH 7.2; summary of the method: as §2
[5] = system: Acinetobacter baumannii; experiment: Antimicrobial activity against Acinetobacter baumannii isolate 28 harboring GyrA Ser83-Leu mutation at pH 5.8
Summary of the method: (§3)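 MIC by agar dilution on Mueller-Hinton agar acidified to pH 5.8 with HCl before antibiotic-containing plates were poured. Agar pH was rechecked once the agar had solidified. Isolates had characterized gyrA/parC genes. Plates for both drugs were made the same day from fresh media, and MICs were read in parallel with the standard-pH set.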

[6] = system: Acinetobacter baumannii; experiment: Antimicrobial activity against Acinetobacter baumannii isolate 65 harboring GyrA Ser83-Leu and ParC Ser80-Leu mutation at pH 5.8
Summary of the method: (§4)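 Agar dilution MIC on Mueller-Hinton agar acidified to pH 5.8 with HCl before the antibiotic-containing plates were poured. Agar pH was checked after solidifying. Plates were made the same day from fresh medium. Both fluoroquinolones were tested simultaneously against A. baumannii isolates with characterized gyrA/parC genes. MICs are in μg/ml.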

[7] = system: Acinetobacter baumannii; experiment: Antimicrobial activity against Acinetobacter baumannii isolate 27 harboring GyrA Ser83-Leu mutation at pH 7.2; summary of the method: as §1
[8] = system: Acinetobacter baumannii; experiment: Antimicrobial activity against adeB overexpressing Acinetobacter baumannii isolate 68 harboring GyrA Ser83-Leu and ParC Ser80-Leu mutation at pH 7.2
Summary of the method: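 Agar dilution MIC on Mueller-Hinton agar under standard conditions (pH 7.2). Antibiotic-containing plates were made the same day from freshly prepared medium. Agar pH was checked after solidifying. Both fluoroquinolones were tested simultaneously against A. baumannii isolates with characterized gyrA/parC genes. MICs are in μg/ml.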

[9] = system: Acinetobacter baumannii; experiment: Antimicrobial activity against Acinetobacter baumannii isolate 19 harboring GyrA Ser83-Leu mutation at pH 7.2; summary of the method: as §1
[10] = system: Acinetobacter baumannii; experiment: Antimicrobial activity against Acinetobacter baumannii isolate 50 harboring GyrA Ser83-Leu and ParC Ser80-Leu mutation at pH 7.2; summary of the method: as §2
[11] = system: Acinetobacter baumannii; experiment: Antimicrobial activity against Acinetobacter baumannii isolate 18 at pH 5.8; summary of the method: as §3
[12] = system: Acinetobacter baumannii; experiment: Antimicrobial activity against Acinetobacter baumannii isolate 9 at pH 5.8; summary of the method: as §4
[13] = system: Acinetobacter baumannii; experiment: Antimicrobial activity against Acinetobacter baumannii isolate 33 harboring GyrA Ser83-Leu mutation at pH 7.2; summary of the method: as §2
[14] = system: Acinetobacter baumannii; experiment: Antimicrobial activity against Acinetobacter baumannii isolate 45 harboring GyrA Ser83-Leu and ParC Ser80-Leu mutation at pH 5.8; summary of the method: as §2

Structure (SMILES)	MIC [1]	MIC [2]	MIC [3]	MIC [4]	MIC [5]	MIC [6]	MIC [7]	MIC [8]	MIC [9]	MIC [10]	MIC [11]	MIC [12]	MIC [13]	MIC [14]
N#Cc1c(N2C[C@@H]3NCCO[C@H]3C2)c(F)cc2c(=O)c(C(=O)O)cn(C3CC3)c12 [FINAFLOXACIN]	8 µg/mL (≈ 20.1 µM)	16 µg/mL (≈ 40.2 µM)	32 µg/mL (≈ 80.3 µM)	16 µg/mL (≈ 40.2 µM)	1 µg/mL (≈ 2.51 µM)	8 µg/mL (≈ 20.1 µM)	16 µg/mL (≈ 40.2 µM)	64 µg/mL (≈ 161 µM)	0.5 µg/mL (≈ 1.26 µM)	16 µg/mL (≈ 40.2 µM)	0.12 µg/mL (≈ 0.301 µM)	0.12 µg/mL (≈ 0.301 µM)	16 µg/mL (≈ 40.2 µM)	2 µg/mL (≈ 5.02 µM)
O=C(O)c1cn(C2CC2)c2cc(N3CCNCC3)c(F)cc2c1=O [CIPROFLOXACIN]	4 µg/mL (≈ 12.1 µM)	–	–	–	32 µg/mL (≈ 96.6 µM)	> 128 µg/mL	4 µg/mL (≈ 12.1 µM)	–	1 µg/mL (≈ 3.02 µM)	128 µg/mL (≈ 386 µM)	8 µg/mL (≈ 24.1 µM)	2 µg/mL (≈ 6.04 µM)	8 µg/mL (≈ 24.1 µM)	> 128 µg/mL

From ChEMBL document CHEMBL1255410, “Activity of the investigational fluoroquinolone finafloxacin against ciprofloxacin-sensitive and -resistant Acinetobacter baumannii isolates” (2010)
